B1: NELF-E aptamer (parent)
chain: CCCAACGACUGCCGAGCGAGAUUACGCUUGAGCGCCCCACUGAGGAUGCCCACGGGCGAUUGGGGCACGG

Variants of: B1
Test: HiTS-RAP
Details: with NELF-E (Drosophila)
How it was run: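 Aptamer DNA templates carrying a T7 promoter and ter site were sequenced on an Illumina GAIIx flowcell, then transcribed in situ by T7 RNA polymerase and halted by GST-Tus (30 minutes, 37°C). Clusters were imaged after 30-minute room-temperature equilibration with NELF-E-mOrange at 0.064 to 1000 nM in HEPES binding buffer, and only the first binding curve was used. Intensities were normalised to sequencing intensity and averaged per sequence. Kd came from weighted Hill fits, keeping fits with variance below 1,000,000.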

| Variant | Kd |
| --- | --- |
| CCCAACUACUGCCGAGCGAGAUUACGCUUGAGCGCCCCACUGAGGAUGCCCACUGGCGAUUGGGGCACGG | 5.44 nM |
| CCCAACUACUGCCGAGCGAGAUUACGCUUGAGCGCCCCACUGAGGAUGCCCACAGGCGAUUGGGGCACGG | 15.7 nM |
| CCCAACUACUGCCGAGCGAGAUUACGCUUGAGCGCCCCACUGAGGAUGCCCACGUGCGAUUGGGGCACGG | 6.97 nM |
| CCCAACUACUGCCGAGCGAGAUUACGCUUGAGCGCCCCACUGAGGAUGCCCACGAGCGAUUGGGGCACGG | 7.6 nM |
| CCCAACUACUGCCGAGCGAGAUUACGCUUGAGCGCCCCACUGAGGAUGCCCACGGGCGACUGGGGCACGG | 10.9 nM |
| CCCAACGGUUGCCGAGCGAGAUUACGCUUGAGCGCCCCACUGAGGAUGCCCACGGGCGAUUGGGGCACGG | 5.53 nM |
| CCCAACGGGUGCCGAGCGAGAUUACGCUUGAGCGCCCCACUGAGGAUGCCCACGGGCGAUUGGGGCACGG | 5.53 nM |
| CCCAACGGAUGCCGAGCGAGAUUACGCUUGAGCGCCCCACUGAGGAUGCCCACGGGCGAUUGGGGCACGG | 7.04 nM |
| CCCAACUACUGCCGAGCGAGAUUACGCUUGAGCGCCCCACUGAGGAUGCCCACGGUCGAUUGGGGCACGG | 7.83 nM |
| CCCAACUACUGCCGAGCGAGAUUACGCUUGAGCGCCCCACUGAGGAUGCCCACGGACGAUUGGGGCACGG | 9.43 nM |
| CCCAACUACUGCCGAGCGAGAUUACGCUUGAGCGCCCCACUGAGGAUGCCCACGGGCGAUUUGGGCACGG | 7.8 nM |
| CCCAACUACUGCCGAGCGAGAUUACGCUUGAGCGCCCCACUGAGGAUGCCCACGGGCGAUUAGGGCACGG | 25.2 nM |
| CCCAACGGCUGCCGUGCGAGAUUACGCUUGAGCGCCCCACUGAGGAUGCCCACGGGCGAUUGGGGCACGG | 5.54 nM |
| CCCAACGGCUGCCGGGCGAGAUUACGCUUGAGCGCCCCACUGAGGAUGCCCACGGGCGAUUGGGGCACGG | 6.29 nM |
| CCCAACUACUGCCGAGCGAGAUUACGCUCGAGCGCCCCACUGAGGAUGCCCACGGGCGAUUGGGGCACGG | 6.86 nM |
| CCCAACUACUGCCGAGCGAGAUUACGCUAGAGCGCCCCACUGAGGAUGCCCACGGGCGAUUGGGGCACGG | 5.71 nM |
| CCCAACUACUGCCGAGCGAGAUUACGCUGGAGCGCCCCACUGAGGAUGCCCACGGGCGAUUGGGGCACGG | 6.33 nM |
| CCCAACGGCUGCCGAGCGAGAUUACGCUUGAGCGCCCCACUGAGGAUGCCCACGGGCGAUUGGGGCGCGG | 6.62 nM |
| CCCAACGGCUGCCGAGCGAGAUUACGCUUGAGCGCCCCACUGAGGAUGCCCACGGGCGAUUGGGGCUCGG | 6.63 nM |
| CCCAACUACUGCCGAGCGAGAUUACGCGUGAGCGCCCCACUGAGGAUGCCCACGGGCGAUUGGGGCACGG | 8.81 nM |

| Variant | Kd |
| --- | --- |
| CCCAACUACUGCCGAGCGAGAUUACGCAUGAGCGCCCCACUGAGGAUGCCCACGGGCGAUUGGGGCACGG | 5.51 nM |
| CCCAACUACUGCCGAGCGAGAUUACGCCUGAGCGCCCCACUGAGGAUGCCCACGGGCGAUUGGGGCACGG | 9.32 nM |
| CCCAACGGCUGCCGAGCGAGAUUACGCUUGAGCGCCCCACUGAGGGUGCCCACGGGCGAUUGGGGCACGG | 17.8 nM |
| CCCAACGGCUGCCGAGCGAGAUUACGCUUGUGCGCCCCACUGAGGAUGCCCACGGGCGAUUGGGGCACGG | 5.68 nM |
| CCCAACGGCUGCCGAGCGAGAUUACGCUUGGGCGCCCCACUGAGGAUGCCCACGGGCGAUUGGGGCACGG | 7.13 nM |
| CCCAACUACUGCCGAGCGAGAUUACGCUUGAGCGCCCCACUGAGGAUGCCCACGGGCGAUUGGUGCACGG | 7.33 nM |
| CCCAACUACUGCCGAGCGAGAUUACGCUUGAGCGCCCCACUGAGGAUGCCCACGGGCGAUUGGAGCACGG | 8.36 nM |
| CCCAACGCCUGCCGAGCGAGAUUACGCUGGAGCGCCCCACUGAGGAUGCCCACGGGCGAUUGGGGCACGG | 8.24 nM |
| CCCAACGCCGGCCGAGCGAGAUUACGCUUGAGCGCCCCACUGAGGAUGCCCACGGGCGAUUGGGGCACGG | 6.49 nM |
| CCCAACGGCUGCCGAGGGAGAUUACGCUUGAGCGCCCCACUGAGGAUGCCCACGGGCGAUUGGGGCACGG | 5.53 nM |
| CCCAACUACUGCCGAGCGAGAUUACGCUUGAGCGCCCCACUGAGGAAGCCCACGGGCGAUUGGGGCACGG | 12.9 nM |
| CCCAACUACUGCCGAGCGAGAUUACGCUUGAGCGCCCCACUGAGGAGGCCCACGGGCGAUUGGGGCACGG | 7.97 nM |
| CCCAACGGCUGCCGAGCGGGAUUACGCUUGAGCGCCCCACUGAGGAUGCCCACGGGCGAUUGGGGCACGG | 5.51 nM |
| CCCAACGGCUGCCGAGCGUGAUUACGCUUGAGCGCCCCACUGAGGAUGCCCACGGGCGAUUGGGGCACGG | 5.53 nM |
| CCCAACUACUGCCGAGCGAGAUUACGCUUGAGCGCCCCACUGAGGAUGCCCACGGGCGAUAGGGGCACGG | 39.5 nM |
| CCCAACUACUGCCGAGCGAGAUUACGCUUGAGCGCCCCACUGAGGAUGCCCACGGGCGAUCGGGGCACGG | 79 nM |
| CCCAACGCCUGCCGAGCGAGAGUACGCUUGAGCGCCCCACUGAGGAUGCCCACGGGCGAUUGGGGCACGG | 7.46 nM |
| CCCAACGGCUGCCGAGCGAGAUUACGCUUGAGCGCCCCACUGUGGAUGCCCACGGGCGAUUGGGGCACGG | 63.6 nM |
| CCCAACGGCUGCCGAGCGAGAUUACGCUUGAGCGCCCCACUGGGGAUGCCCACGGGCGAUUGGGGCACGG | 23.7 nM |
